From ChEMBL document CHEMBL3091364, “Benzyloxybenzylammonium chlorides: Simple amine salts that display anticonvulsant activity” (Bioorg Med Chem, 2013)
Active and inactive are the calls of the source. The calls are words filed in the database; no cut-off is given here.

Legend:
Mus musculus [1] = assay: Anticonvulsant activity in albino CF-1 mouse assessed as protection against maximal electroshock-induced seizures at 100 mg/kg, ip; type: functional, organism-based; set-up: dose 100 mg/kg
Method in brief: (§1)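 Screened under the NINDS ASP in male albino Carworth Farms No. 1 mice (ip) or male albino Sprague-Dawley rats (ip or po), using MES, 6 Hz (32 mA) and subcutaneous pentylenetetrazol seizure tests. Initial qualitative tests used preset doses (e.g., 30, 50, 100 mg/kg). ED50 values with 95% confidence intervals came from dose–response data collected at the time of peak effect.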

Mus musculus [2] = assay: Anticonvulsant activity in ip dosed albino CF-1 mouse assessed as protection against 6 Hz psychomotor seizure measured at 0.5 hrs; type: functional; settings: albino CF-1, ip; method in brief: as §1

Fc1cccc(COc2ccccc2)c1
Activity (Mus musculus [1]): inactive

COC[C@@H](NC(C)=O)C(=O)NCc1ccccc1 [LACOSAMIDE]
ED50 (Mus musculus [2]): 10 mg/kg
